Source: ChEMBL document CHEMBL4007442, “Discovery of a Potent and Selective Sphingosine Kinase 1 Inhibitor through the Molecular Combination of Chemotype-Distinct Screening Hits” (J Med Chem, 2017)

What was measured:
Sphingosine kinase 2 = molecular target: T1, Sphingosine kinase 2 (Homo sapiens, UniProt Q9NRA0); assay: Inhibition of SPHK2 (unknown origin) by FITC-based caliper assay
T1 sequence (Q9NRA0 whole entry): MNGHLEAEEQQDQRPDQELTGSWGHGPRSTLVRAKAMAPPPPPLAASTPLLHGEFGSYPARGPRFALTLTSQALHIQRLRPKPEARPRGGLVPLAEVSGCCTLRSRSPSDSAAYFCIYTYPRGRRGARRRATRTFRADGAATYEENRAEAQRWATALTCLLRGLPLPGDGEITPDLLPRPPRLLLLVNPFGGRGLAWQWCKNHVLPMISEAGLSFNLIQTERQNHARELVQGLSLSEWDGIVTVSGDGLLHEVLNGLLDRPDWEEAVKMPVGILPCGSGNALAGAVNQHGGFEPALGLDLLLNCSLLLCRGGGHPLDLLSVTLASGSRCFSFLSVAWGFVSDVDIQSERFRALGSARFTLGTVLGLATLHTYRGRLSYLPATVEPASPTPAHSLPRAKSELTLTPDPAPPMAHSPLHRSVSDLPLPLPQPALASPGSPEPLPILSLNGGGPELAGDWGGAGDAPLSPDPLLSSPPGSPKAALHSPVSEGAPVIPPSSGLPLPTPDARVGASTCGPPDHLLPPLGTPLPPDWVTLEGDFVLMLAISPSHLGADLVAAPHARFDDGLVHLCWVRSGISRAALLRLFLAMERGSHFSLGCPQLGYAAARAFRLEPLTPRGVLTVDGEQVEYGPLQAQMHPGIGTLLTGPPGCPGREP
Procedure, shortened: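 Recombinant SphK2 enzyme assay measuring FITC-S1P formation, with product resolved by microfluidic mobility-shift separation. Dose-response gives IC50. Reported values are the mean of two or more independent assays.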

Sphingosine kinase 1 [1] = molecular target: T2, Sphingosine kinase 1 (Homo sapiens, UniProt Q9NYA1); assay: Inhibition of SPHK1 in human whole-blood using C17-sphingosine as substrate assessed as reduction in C17-S1P production preincubated for 30 mins followed by substrate addition measured after 10 mins by MS analysis
Sphingosine kinase 1 [2] = molecular target: T2, Sphingosine kinase 1; assay: Inhibition of human C-terminal His6-tagged SPHK1 expressed in fall armyworm sf9 cells assessed as reduction in S1P formation using sphingosine as substrate after 1 hr by FITC-based caliper assay
Sphingosine kinase 1 [3] = molecular target: T2, Sphingosine kinase 1; assay: Inhibition of SPHK1 in human MDA1483 cells using C17-sphingosine as substrate assessed as reduction in C17-S1P formation preincubated for 30 mins with substrate measured after 15 mins by LC-MS analysis; format: cell-based
Sphingosine kinase 1 [4] = molecular target: T2, Sphingosine kinase 1; assay: Inhibition of human C-terminal His6-tagged SPHK1 expressed in fall armyworm sf9 cells assessed as reduction in ADP formation using sphingosine as substrate preincubated for 15 mins followed by substrate addition after 1 hr by transcreener-based fluorescence polarization assay
Sphingosine kinase 1 [5] = molecular target: Sphingosine kinase 1 (Homo sapiens, UniProt Q9NYA1, S225A); assay: Binding affinity to human C-terminal His6-tagged SPHK1 S225A mutant expressed in fall armyworm sf9 cells after 1 hr by ITC analysis
[6] = molecular target: Sphingosine 1-phosphate receptor 5 (Homo sapiens, UniProt Q9H228); assay: Binding affinity to S1PR5 (unknown origin)
[7] = Cytotoxicity in human MDA1483 cells at 50 uM by MTT assay; format: cell-based; conditions: mda1483, 50 µM
[8] = molecular target: Sphingosine 1-phosphate receptor 3 (Homo sapiens, UniProt Q99500); assay: Binding affinity to S1PR3 (unknown origin)
[9] = Solubility of the compound; format: physicochemical

T2 sequence (Q9NYA1 whole entry): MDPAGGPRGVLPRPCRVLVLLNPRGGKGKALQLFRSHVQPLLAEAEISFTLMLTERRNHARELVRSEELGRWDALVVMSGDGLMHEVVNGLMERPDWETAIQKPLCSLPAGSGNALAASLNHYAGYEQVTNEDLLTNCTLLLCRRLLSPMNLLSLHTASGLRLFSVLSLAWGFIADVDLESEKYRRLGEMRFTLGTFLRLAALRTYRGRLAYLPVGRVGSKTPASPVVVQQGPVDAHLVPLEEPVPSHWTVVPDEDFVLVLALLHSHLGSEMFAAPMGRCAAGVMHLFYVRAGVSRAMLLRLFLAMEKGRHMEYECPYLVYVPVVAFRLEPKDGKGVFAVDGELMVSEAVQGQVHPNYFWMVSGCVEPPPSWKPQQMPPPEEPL
Chain of Sphingosine kinase 1 (Homo sapiens, UniProt Q9NYA1, S225A) (Q9NYA1 whole entry S225A): as the sequence (Q9NYA1 whole entry) above, with S225A counted along it
Chain of Sphingosine 1-phosphate receptor 3 (Q99500 whole entry): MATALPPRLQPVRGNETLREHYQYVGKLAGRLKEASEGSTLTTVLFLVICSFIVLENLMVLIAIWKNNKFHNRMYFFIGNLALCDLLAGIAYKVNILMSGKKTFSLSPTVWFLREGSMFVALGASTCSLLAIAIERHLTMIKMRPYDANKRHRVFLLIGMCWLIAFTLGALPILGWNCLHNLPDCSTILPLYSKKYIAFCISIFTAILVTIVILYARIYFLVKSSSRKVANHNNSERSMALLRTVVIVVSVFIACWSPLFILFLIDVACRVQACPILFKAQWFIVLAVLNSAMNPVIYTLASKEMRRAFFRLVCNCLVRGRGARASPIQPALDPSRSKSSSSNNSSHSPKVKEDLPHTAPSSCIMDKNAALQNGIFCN
Chain of Sphingosine 1-phosphate receptor 5 (Q9H228 whole entry): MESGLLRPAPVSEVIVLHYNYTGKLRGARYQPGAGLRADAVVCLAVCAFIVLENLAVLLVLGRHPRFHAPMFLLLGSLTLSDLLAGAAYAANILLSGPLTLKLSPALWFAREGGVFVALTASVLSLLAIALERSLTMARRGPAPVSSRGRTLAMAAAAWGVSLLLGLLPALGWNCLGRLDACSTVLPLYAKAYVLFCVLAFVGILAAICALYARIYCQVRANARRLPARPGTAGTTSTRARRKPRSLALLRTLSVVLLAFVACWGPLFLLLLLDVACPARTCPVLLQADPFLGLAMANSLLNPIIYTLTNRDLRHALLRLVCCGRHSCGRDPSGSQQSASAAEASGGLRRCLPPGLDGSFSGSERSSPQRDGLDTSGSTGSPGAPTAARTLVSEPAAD

IC50 (Sphingosine kinase 2) [nM] | IC50 (Sphingosine kinase 1 [1]) [nM] | IC50 (Sphingosine kinase 1 [2]) [nM] | IC50 (Sphingosine kinase 1 [3]) [nM] | IC50 (Sphingosine kinase 1 [4]) [nM] | Kd (Sphingosine kinase 1 [5]) [nM] | IC50 [6] [nM] | IC50 [8] [nM] | solubility [9] | SMILES | Activity [7]
145 | > 8800 | 9820 | 1200 | 3670 | – | – | – | – | O=C(Nc1cccc(OCc2ccc(CN3CCC[C@@H]3CO)cc2)c1)c1ccccc1 | –
> 100000 | – | 12700 | 2100 | 4600 | 12000 | – | – | – | Cc1nc2ccc(-c3ccc(CN4CCC[C@@H]4CO)cc3)cc2n1C[C@@H]1CCCO1 | –
– | – | – | 30 | 28 | – | – | – | – | Cc1cc(CS(=O)(=O)c2ccccc2)cc(OCc2ccc(CN3CC[C@@H](O)C3)cc2)c1 | –
443 | 5.2 | 2.6 | 0.03 | 3 | – | – | – | – | Cc1cc(CS(=O)(=O)c2ccccc2)cc(OCc2ccc(CN3CC[C@H](O)C3)cc2)c1 | –
– | – | – | 4 | 7 | – | – | – | – | Cc1nc2ccc(-c3ccc(CN4CCC[C@@H]4CO)cc3)cc2n1CCC(C)C | –
> 100000 | – | > 100000 | 9800 | 31000 | – | – | – | – | Cc1nc2ccc(-c3ccc(CN4CCC[C@H]4CO)cc3)cc2n1C[C@H]1CCCO1 | –
– | – | – | 519 | 439 | – | – | – | – | CS(=O)(=O)Cc1cccc(OCc2ccc(CN3CCC[C@@H]3CO)cc2)c1 | –
– | – | – | – | > 100000 | – | – | – | – | Cc1nc2ccc(-c3ccc(CN4CCCC4)cc3)cc2n1C[C@H]1CCCO1 | –
2.4 | 173 | 25 | 1.7 | 4.5 | – | – | – | – | Cc1nc(-c2cccc(OCc3ccc(CN4CCC[C@@H]4CO)cc3)c2)no1 | –
– | – | – | 10 | 11 | – | – | – | – | Cc1nc2ccc(-c3ccc(CN4CCC[C@@H]4CO)cc3)cc2n1CC1CCCC1 | –

The next lines start with the molecule.

SMILES | IC50 (Sphingosine kinase 2) [nM] | IC50 (Sphingosine kinase 1 [1]) [nM] | IC50 (Sphingosine kinase 1 [2]) [nM] | IC50 (Sphingosine kinase 1 [3]) [nM] | IC50 (Sphingosine kinase 1 [4]) [nM] | Kd (Sphingosine kinase 1 [5]) [nM] | IC50 [6] [nM] | IC50 [8] [nM] | solubility [9] | Activity [7]
Cc1cc(CS(=O)(=O)c2ccccc2)cc(OCc2ccc(CN3C[C@@H](O)[C@H](O)C3)cc2)c1 | 465 | 6.4 | 2 | 0.17 | 2 | – | – | – | – | –
Cc1cc(CS(=O)(=O)c2ccccc2)cc(OCc2ccc(CN3C[C@@H](O)[C@@H](O)C3)cc2)c1 | 7230 | 38 | 3.9 | 1 | 3.9 | – | – | – | – | –
Cc1nc2ccc(-c3ccc(CN4CCC[C@H]4CO)cc3)cc2n1C[C@@H]1CCCO1 | > 100000 | – | > 100000 | > 100000 | > 100000 | – | – | – | – | –
OC[C@H]1CCCN1Cc1ccc(COc2cccc(C3CCCCC3)c2)cc1 | < 1.7 | 1.5 | < 1.7 | 0.03 | 0.7 | – | – | – | – | –
Cc1nc2ccc(-c3ccc(CN4CCC[C@@H]4CO)cc3)cc2n1CC(C)C | – | – | – | 440 | 290 | – | – | – | – | –
O=S(=O)(Cc1cccc(OCc2ccc(CN3CCC[C@@H]3CO)cc2)c1)C1CC1 | 164 | 1470 | 40.4 | 1.7 | 10 | – | – | – | – | –
Cc1nc2ccc(-c3ccc(CN4CCC[C@@H]4CO)cc3)cc2n1C[C@H]1CCCO1 | 46000 | – | 870 | 81 | 190 | 2900 | – | – | – | –
CC(C)c1cccc(OCc2ccc(CN3CCC[C@@H]3CO)cc2)c1 | < 1.7 | 19 | 4.8 | 0.6 | 0.8 | – | – | – | – | –
O=S(=O)(Cc1cccc(OCc2ccc(CN3CCC[C@@H]3CO)cc2)c1)c1ccccc1 | 164 | 35 | 2.4 | 0.3 | 2 | – | – | – | – | –
Cc1nc2ccc(-c3ccc(CN4CCC[C@@H]4CO)cc3)cc2n1CCC1CCC1 | – | – | – | 4 | 8 | – | – | – | – | –
Cc1nc2ccc(-c3ccc(CN4CCC[C@@H]4CO)cc3)cc2n1Cc1ccccc1 | – | – | – | 250 | 440 | – | – | – | – | –
Cc1cc(CS(=O)(=O)c2ccccc2)cc(OCc2ccc3[nH]c(N)nc3c2)c1 | 39600 | – | 1400 | 180 | 1700 | – | > 10000 | > 10000 | Insoluble | Non-Toxic
Cc1cc(CS(=O)(=O)c2ccccc2)cc(OCc2ccc3[nH]cnc3c2)c1 | – | – | 48000 | 27000 | 48000 | – | – | – | – | –
Cc1cc(CS(=O)(=O)c2ccccc2)cc(OCc2ccc(CNCCO)cc2)c1 | 35100 | – | 14.6 | 3.5 | 5.3 | – | – | – | – | –
